Assay results as given in ChEMBL document CHEMBL3085643, “Synthesis and evaluation in monkey of [(18)F]4-fluoro-N-methyl-N-(4-(6-(methylamino)pyrimidin-4-yl)thiazol-2-yl)benzamide ([(18)F]FIMX): a promising radioligand for PET imaging of brain metabotropic glutamate receptor 1 (mGluR1)” (J Med Chem, 2013).
Blank lines part the entries; values can stand above or below the compound they belong to.

How the values were obtained:
[1] = tested on: Brain; assay: Biodistribution in iv dosed rhesus monkey brain measured at 90 mins by PET analysis relative to control; assay type: ADME, organism-based, Macaca mulatta; conditions: in vivo, 1.5 h
Method in brief: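 Baseline scans in rhesus monkey given the [18F] radioligand i.v. (4.6–6.58 mCi; specific activity 1.67–4.18 Ci/μmol at injection). Ketamine 10 mg/kg i.m. induction, then 1.6% isoflurane/98.4% O2, with the head in a stereotaxic frame. microPET Focus 220 scanning for 120 min in 33 frames (30 s–5 min). Regional uptake, including isocontour-delineated cerebellar grey matter, expressed as SUV.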

[2] = molecular target: D(4) dopamine receptor (Homo sapiens, UniProt P21917); assay: Binding affinity to human dopamine D4 receptor by PDSP assay
[3] = Binding affinity to human sigma-2 receptor by PDSP assay
[4] = molecular target: Beta-2 adrenergic receptor (Homo sapiens, UniProt P07550); assay: Binding affinity to human beta2 adrenergic receptor by PDSP assay
[5] = Binding affinity to BZP site in rat brain by PDSP assay; assay type: tissue-based
[6] = molecular target: Muscarinic acetylcholine receptor M3 (Homo sapiens, UniProt P20309); assay: Binding affinity to human muscarinic M3 receptor by PDSP assay
[7] = molecular target: Translocator protein (Homo sapiens, UniProt P30536); assay: Binding affinity to human TSPO receptor by PDSP assay
[8] = molecular target: 5-hydroxytryptamine receptor 1A (Homo sapiens, UniProt P08908); assay: Binding affinity to human 5-HT1A receptor by PDSP assay
[9] = molecular target: Kappa-type opioid receptor (Homo sapiens, UniProt P41145); assay: Binding affinity to human kappa opioid receptor by PDSP assay
[10] = molecular target: D(1B) dopamine receptor (Homo sapiens, UniProt P21918); assay: Binding affinity to human dopamine D5 receptor by PDSP assay
[11] = molecular target: Alpha-2A adrenergic receptor (Homo sapiens, UniProt P08913); assay: Binding affinity to human alpha-2A adrenergic receptor by PDSP assay
[12] = molecular target: Muscarinic acetylcholine receptor M4 (Homo sapiens, UniProt P08173); assay: Binding affinity to human muscarinic M4 receptor by PDSP assay
[13] = molecular target: Metabotropic glutamate receptor 5 (Rattus norvegicus, UniProt P31424); assay: Binding affinity to mGluR5 in rat brain; assay type: tissue-based
[14] = molecular target: Beta-1 adrenergic receptor (Homo sapiens, UniProt P08588); assay: Binding affinity to human beta1 adrenergic receptor by PDSP assay
[15] = molecular target: 5-hydroxytryptamine receptor 7 (Homo sapiens, UniProt P34969); assay: Binding affinity to human 5-HT7 receptor by PDSP assay
[16] = molecular target: Histamine H1 receptor (Homo sapiens, UniProt P35367); assay: Binding affinity to human histamine H1 receptor by PDSP assay
[17] = molecular target: Alpha-2C adrenergic receptor (Homo sapiens, UniProt P18825); assay: Binding affinity to human alpha-2C adrenergic receptor by PDSP assay
[18] = molecular target: Metabotropic glutamate receptor 5 (Homo sapiens, UniProt P41594); assay: Binding affinity to human mGluR5 by PDSP assay
[19] = molecular target: Alpha-1D adrenergic receptor (Homo sapiens, UniProt P25100); assay: Binding affinity to human alpha-1D adrenergic receptor by PDSP assay
[20] = molecular target: D(2) dopamine receptor (Homo sapiens, UniProt P14416); assay: Binding affinity to human dopamine D2 receptor by PDSP assay
[21] = molecular target: GABA-A receptor; agonist GABA site; assay: Binding affinity to human GABAA receptor by PDSP assay; assay type: protein-complex assay
[22] = molecular target: Alpha-2B adrenergic receptor (Homo sapiens, UniProt P18089); assay: Binding affinity to human alpha-2B adrenergic receptor by PDSP assay
[23] = molecular target: 5-hydroxytryptamine receptor 3A (Homo sapiens, UniProt P46098); assay: Binding affinity to human 5-HT3 receptor by PDSP assay
[24] = molecular target: Delta-type opioid receptor (Homo sapiens, UniProt P41143); assay: Binding affinity to human delta opioid receptor by PDSP assay
[25] = molecular target: Muscarinic acetylcholine receptor M1 (Homo sapiens, UniProt P11229); assay: Binding affinity to human muscarinic M1 receptor by PDSP assay
[26] = molecular target: 5-hydroxytryptamine receptor 1E (Homo sapiens, UniProt P28566); assay: Binding affinity to human 5-HT1E receptor by PDSP assay
[27] = molecular target: Muscarinic acetylcholine receptor M2 (Homo sapiens, UniProt P08172); assay: Binding affinity to human muscarinic M2 receptor by PDSP assay
[28] = molecular target: 5-hydroxytryptamine receptor 2C (Homo sapiens, UniProt P28335); assay: Binding affinity to human 5-HT2C receptor by PDSP assay
[29] = molecular target: 5-hydroxytryptamine receptor 1B (Homo sapiens, UniProt P28222); assay: Binding affinity to human 5-HT1B receptor by PDSP assay
[30] = molecular target: 5-hydroxytryptamine receptor 5A (Homo sapiens, UniProt P47898); assay: Binding affinity to human 5-HT5A receptor by PDSP assay
[31] = molecular target: Beta-3 adrenergic receptor (Homo sapiens, UniProt P13945); assay: Binding affinity to human beta3 adrenergic receptor by PDSP assay
[32] = molecular target: Alpha-1B adrenergic receptor (Homo sapiens, UniProt P35368); assay: Binding affinity to human alpha-1B adrenergic receptor by PDSP assay
[33] = molecular target: Glutamate [NMDA] receptor; assay: Binding affinity to human NMDA receptor by PDSP assay
[34] = molecular target: Muscarinic acetylcholine receptor M5 (Homo sapiens, UniProt P08912); assay: Binding affinity to human muscarinic M5 receptor by PDSP assay
[35] = molecular target: 5-hydroxytryptamine receptor 1D (Homo sapiens, UniProt P28221); assay: Binding affinity to human 5-HT1D receptor by PDSP assay
[36] = molecular target: 5-hydroxytryptamine receptor 6 (Homo sapiens, UniProt P50406); assay: Binding affinity to human 5-HT6 receptor by PDSP assay
[37] = molecular target: Mu-type opioid receptor (Homo sapiens, UniProt P35372); assay: Binding affinity to human mu opioid receptor by PDSP assay
[38] = molecular target: D(3) dopamine receptor (Homo sapiens, UniProt P35462); assay: Binding affinity to human dopamine D3 receptor by PDSP assay
[39] = molecular target: Histamine H3 receptor (Homo sapiens, UniProt Q9Y5N1); assay: Binding affinity to human histamine H3 receptor by PDSP assay
[40] = molecular target: Alpha-1A adrenergic receptor (Homo sapiens, UniProt P35348); assay: Binding affinity to human alpha-1A adrenergic receptor by PDSP assay
[41] = molecular target: Sodium-dependent serotonin transporter (Homo sapiens, UniProt P31645); assay: Binding affinity to human SERT by PDSP assay
[42] = molecular target: 5-hydroxytryptamine receptor 2B (Homo sapiens, UniProt P41595); assay: Binding affinity to human 5-HT2B receptor by PDSP assay
[43] = molecular target: D(1A) dopamine receptor (Homo sapiens, UniProt P21728); assay: Binding affinity to human dopamine D1 receptor by PDSP assay
[44] = molecular target: Sigma non-opioid intracellular receptor 1 (Homo sapiens, UniProt Q99720); assay: Binding affinity to human sigma-1 receptor by PDSP assay
[45] = molecular target: Sodium-dependent noradrenaline transporter (Homo sapiens, UniProt P23975); assay: Binding affinity to human NET by PDSP assay

Sequence of Beta-3 adrenergic receptor (P13945 whole entry): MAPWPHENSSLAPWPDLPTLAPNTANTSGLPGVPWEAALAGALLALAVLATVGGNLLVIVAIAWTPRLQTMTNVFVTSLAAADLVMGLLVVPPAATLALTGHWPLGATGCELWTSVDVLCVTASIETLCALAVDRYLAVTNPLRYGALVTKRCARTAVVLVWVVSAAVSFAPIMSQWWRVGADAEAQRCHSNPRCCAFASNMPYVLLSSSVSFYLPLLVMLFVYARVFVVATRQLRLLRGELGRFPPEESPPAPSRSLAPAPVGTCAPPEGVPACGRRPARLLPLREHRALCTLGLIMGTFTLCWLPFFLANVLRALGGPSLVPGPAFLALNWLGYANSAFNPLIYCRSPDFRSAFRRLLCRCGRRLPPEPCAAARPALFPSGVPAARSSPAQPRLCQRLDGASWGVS
Sequence of Histamine H3 receptor (Q9Y5N1 whole entry): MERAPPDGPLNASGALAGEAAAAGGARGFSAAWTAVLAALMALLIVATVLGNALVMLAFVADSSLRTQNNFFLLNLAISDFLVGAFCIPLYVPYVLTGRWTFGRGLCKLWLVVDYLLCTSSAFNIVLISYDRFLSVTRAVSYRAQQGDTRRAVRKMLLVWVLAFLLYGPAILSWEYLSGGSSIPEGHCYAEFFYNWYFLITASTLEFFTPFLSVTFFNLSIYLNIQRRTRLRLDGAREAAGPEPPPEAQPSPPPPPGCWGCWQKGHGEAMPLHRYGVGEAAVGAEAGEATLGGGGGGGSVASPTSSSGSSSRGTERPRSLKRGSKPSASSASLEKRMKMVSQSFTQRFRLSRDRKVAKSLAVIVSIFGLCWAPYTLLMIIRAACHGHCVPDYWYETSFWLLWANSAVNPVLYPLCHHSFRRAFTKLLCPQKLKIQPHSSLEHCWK
Sequence of 5-hydroxytryptamine receptor 1D (P28221 whole entry): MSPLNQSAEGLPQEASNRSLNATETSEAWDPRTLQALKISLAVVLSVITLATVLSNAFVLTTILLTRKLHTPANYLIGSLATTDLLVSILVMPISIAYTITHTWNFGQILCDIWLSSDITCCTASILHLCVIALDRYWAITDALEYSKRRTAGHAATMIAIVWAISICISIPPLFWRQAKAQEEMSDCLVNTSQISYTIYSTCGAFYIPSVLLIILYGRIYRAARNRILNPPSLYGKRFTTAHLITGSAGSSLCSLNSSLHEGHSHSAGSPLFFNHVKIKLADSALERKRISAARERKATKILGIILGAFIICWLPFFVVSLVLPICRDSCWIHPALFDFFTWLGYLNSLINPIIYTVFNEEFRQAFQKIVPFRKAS
Sequence of 5-hydroxytryptamine receptor 2C (P28335 whole entry): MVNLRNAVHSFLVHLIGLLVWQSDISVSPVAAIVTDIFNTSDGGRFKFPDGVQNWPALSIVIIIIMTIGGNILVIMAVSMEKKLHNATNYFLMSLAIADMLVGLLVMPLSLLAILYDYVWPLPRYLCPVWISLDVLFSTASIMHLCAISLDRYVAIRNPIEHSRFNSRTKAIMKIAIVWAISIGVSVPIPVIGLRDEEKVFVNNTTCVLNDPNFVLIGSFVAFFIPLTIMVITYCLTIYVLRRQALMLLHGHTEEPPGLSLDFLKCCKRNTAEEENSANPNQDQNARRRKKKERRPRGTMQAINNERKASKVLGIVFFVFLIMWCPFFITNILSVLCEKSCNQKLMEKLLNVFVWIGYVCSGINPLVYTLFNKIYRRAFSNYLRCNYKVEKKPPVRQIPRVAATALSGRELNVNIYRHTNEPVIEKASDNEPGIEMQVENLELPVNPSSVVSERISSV
Sequence of Alpha-2A adrenergic receptor (P08913 whole entry): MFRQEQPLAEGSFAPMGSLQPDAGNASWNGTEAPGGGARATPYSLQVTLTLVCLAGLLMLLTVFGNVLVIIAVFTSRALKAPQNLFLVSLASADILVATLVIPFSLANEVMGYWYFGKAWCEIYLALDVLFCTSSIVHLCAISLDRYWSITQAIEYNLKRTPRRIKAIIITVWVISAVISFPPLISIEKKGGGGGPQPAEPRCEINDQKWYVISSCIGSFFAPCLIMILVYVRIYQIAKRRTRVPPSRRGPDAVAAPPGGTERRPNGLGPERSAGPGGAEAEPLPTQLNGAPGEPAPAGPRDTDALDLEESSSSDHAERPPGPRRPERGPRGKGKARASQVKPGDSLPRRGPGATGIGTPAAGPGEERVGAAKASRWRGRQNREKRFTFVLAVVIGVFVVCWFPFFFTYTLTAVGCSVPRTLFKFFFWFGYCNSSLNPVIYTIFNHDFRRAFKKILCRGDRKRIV
Sequence of 5-hydroxytryptamine receptor 6 (P50406 whole entry): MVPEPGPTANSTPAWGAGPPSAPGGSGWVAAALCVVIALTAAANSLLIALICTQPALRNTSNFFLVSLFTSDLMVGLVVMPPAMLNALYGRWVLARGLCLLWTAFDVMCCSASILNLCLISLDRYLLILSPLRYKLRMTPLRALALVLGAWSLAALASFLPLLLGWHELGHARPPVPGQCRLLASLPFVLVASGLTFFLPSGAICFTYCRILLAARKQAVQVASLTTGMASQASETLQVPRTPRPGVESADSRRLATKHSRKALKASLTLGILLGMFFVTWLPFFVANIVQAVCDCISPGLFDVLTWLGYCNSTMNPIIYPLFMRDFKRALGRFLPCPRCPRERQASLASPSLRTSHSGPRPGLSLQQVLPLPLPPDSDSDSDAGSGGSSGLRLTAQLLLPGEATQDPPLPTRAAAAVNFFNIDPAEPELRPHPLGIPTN
Sequence of 5-hydroxytryptamine receptor 5A (P47898 whole entry): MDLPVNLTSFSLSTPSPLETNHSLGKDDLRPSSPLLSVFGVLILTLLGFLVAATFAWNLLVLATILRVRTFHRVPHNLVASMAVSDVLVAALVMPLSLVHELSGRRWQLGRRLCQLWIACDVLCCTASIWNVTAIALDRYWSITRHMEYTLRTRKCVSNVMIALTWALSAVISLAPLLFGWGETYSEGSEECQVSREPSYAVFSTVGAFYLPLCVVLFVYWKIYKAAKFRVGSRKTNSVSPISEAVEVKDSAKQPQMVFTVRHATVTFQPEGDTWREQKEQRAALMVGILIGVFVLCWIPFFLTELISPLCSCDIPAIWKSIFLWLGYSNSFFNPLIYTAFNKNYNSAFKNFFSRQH
Sequence of Alpha-2B adrenergic receptor (P18089 whole entry): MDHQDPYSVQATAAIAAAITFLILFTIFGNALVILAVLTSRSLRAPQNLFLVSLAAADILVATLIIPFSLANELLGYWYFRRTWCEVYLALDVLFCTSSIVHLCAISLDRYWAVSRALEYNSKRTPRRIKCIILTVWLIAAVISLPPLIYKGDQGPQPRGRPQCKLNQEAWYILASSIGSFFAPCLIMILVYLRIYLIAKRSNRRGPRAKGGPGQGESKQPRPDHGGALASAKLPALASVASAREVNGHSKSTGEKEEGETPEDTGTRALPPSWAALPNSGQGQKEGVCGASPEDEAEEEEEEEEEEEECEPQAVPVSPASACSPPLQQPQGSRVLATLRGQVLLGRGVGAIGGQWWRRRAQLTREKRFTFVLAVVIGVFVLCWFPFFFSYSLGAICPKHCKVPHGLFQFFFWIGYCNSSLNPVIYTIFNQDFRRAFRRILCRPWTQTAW
Sequence of 5-hydroxytryptamine receptor 2B (P41595 whole entry): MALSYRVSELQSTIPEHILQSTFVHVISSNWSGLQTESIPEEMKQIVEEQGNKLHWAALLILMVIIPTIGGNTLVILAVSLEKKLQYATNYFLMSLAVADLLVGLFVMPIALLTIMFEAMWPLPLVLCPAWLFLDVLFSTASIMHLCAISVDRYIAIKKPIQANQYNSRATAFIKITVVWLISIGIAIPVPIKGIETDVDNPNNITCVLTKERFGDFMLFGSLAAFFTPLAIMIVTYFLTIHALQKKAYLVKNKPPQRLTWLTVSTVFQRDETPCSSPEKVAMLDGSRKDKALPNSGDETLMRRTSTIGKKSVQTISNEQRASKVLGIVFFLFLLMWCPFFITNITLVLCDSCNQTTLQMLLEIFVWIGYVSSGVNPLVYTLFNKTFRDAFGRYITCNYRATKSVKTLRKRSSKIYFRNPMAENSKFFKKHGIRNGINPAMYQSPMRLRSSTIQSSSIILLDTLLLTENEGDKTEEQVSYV
Sequence of Muscarinic acetylcholine receptor M2 (P08172 whole entry): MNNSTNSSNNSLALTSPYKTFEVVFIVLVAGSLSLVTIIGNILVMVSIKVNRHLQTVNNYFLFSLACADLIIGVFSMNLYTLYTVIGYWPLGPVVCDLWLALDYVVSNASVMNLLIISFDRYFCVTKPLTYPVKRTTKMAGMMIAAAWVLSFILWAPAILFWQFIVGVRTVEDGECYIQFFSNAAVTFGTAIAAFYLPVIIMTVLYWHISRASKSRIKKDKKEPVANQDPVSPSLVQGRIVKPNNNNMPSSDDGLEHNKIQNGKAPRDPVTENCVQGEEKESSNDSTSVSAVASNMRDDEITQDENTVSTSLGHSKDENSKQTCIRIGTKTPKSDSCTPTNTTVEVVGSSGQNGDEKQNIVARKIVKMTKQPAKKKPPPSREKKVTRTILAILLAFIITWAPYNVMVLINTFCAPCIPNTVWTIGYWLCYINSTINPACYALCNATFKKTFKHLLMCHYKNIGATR
Sequence of D(4) dopamine receptor (P21917 whole entry): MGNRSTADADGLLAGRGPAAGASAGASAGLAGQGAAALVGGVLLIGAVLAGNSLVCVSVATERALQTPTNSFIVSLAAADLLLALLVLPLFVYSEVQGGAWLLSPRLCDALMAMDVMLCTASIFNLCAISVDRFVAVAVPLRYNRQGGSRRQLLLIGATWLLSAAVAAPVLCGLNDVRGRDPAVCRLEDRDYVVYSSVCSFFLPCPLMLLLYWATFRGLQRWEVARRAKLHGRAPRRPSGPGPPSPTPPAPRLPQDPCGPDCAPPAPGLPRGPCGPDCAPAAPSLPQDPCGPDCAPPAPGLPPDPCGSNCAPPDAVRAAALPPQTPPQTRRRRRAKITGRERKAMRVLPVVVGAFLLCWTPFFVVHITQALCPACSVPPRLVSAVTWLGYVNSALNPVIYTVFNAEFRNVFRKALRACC
Sequence of Translocator protein (P30536 whole entry): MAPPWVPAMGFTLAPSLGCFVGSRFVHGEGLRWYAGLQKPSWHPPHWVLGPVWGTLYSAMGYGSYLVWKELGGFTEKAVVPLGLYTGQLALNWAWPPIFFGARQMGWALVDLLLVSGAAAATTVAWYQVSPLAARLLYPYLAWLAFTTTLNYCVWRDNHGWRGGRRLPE

Drug uptake [1]: 17%
SMILES: CC(C)Nc1cc(-c2csc(N(C)C(=O)c3ccc([18F])cc3)n2)ncn1

Ki [2]: > 10 µM
Ki [3]: > 10 µM
Ki [4]: > 10 µM
Ki [5]: > 10 µM
Ki [6]: > 10 µM
Ki [7]: > 10 µM
Ki [8]: > 10 µM
Ki [9]: > 10 µM
Ki [10]: > 10 µM
Ki [11]: > 10 µM
Ki [12]: > 10 µM
Ki [13]: 2.1 µM
Ki [14]: > 10 µM
Ki [15]: > 10 µM
Ki [16]: > 10 µM
Ki [17]: > 10 µM
Ki [18]: 7.9 µM
Ki [19]: > 10 µM
Ki [20]: > 10 µM
Ki [21]: > 10 µM
Ki [22]: > 10 µM
Ki [23]: > 10 µM
Ki [24]: > 10 µM
Ki [25]: > 10 µM
Ki [26]: > 10 µM
Ki [27]: > 10 µM
Ki [28]: > 10 µM
Ki [29]: > 10 µM
Ki [30]: > 10 µM
Ki [31]: > 10 µM
Ki [32]: > 10 µM
Ki [33]: > 10 µM
Ki [34]: > 10 µM
Ki [35]: > 10 µM
Ki [36]: > 10 µM
Ki [37]: > 10 µM
Ki [38]: > 10 µM
Ki [39]: > 10 µM
Ki [40]: > 10 µM
Ki [41]: > 10 µM
Ki [42]: > 10 µM
Ki [43]: > 10 µM
Ki [44]: > 10 µM
Ki [45]: > 10 µM
SMILES: CNc1cc(-c2csc(N(C)C(=O)c3ccc(F)cc3)n2)ncn1
